We go through 9 molecules from ChEMBL document CHEMBL3414544, “PAINS in the assay: chemical mechanisms of assay interference and promiscuous enzymatic inhibition observed during a sulfhydryl-scavenging HTS” (J Med Chem, 2015).

Usually IC50 stands for the concentration that inhibits the measured activity by half.

Series [1] addresses T1, Lupus La protein (Homo sapiens) (UniProt P05455).
T1 sequence (whole entry): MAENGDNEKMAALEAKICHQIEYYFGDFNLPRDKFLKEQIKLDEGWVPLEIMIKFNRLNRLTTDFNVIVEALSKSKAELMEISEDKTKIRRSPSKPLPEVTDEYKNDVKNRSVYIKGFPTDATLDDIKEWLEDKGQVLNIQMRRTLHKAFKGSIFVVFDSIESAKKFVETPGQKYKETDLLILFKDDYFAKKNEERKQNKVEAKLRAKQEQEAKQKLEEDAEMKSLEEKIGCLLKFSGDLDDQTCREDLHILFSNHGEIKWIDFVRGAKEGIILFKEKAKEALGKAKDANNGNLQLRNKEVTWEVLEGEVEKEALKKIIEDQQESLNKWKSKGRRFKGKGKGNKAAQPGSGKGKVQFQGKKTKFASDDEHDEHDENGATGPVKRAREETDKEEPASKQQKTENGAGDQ
Briefly: Induction of thiol reactivity with La protein (unknown origin) using […] assessed as protein reactivity by ALARM NMR. Put shortly: (§1)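 ALARM NMR with recombinant La antigen expressed in E. coli Rosetta, 15N-labelled and 13C-labelled at Leu/Ile δ-methyl and Val γ-methyl groups; protein pre-reduced with 20 mM DTT then dialysed DTT-free under N2.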

A short description of series [2]: Fluorescence quenching assessed as fluorescence signal reduction at 10 uM after 10 mins. It counts as physicochemical. Put shortly: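 CPM (20 μM final) and CoA (5 μM final) reacted to completion in assay buffer (stable plateau, usually ~5 min); adduct solution added to wells preplated with compound; shaken 5 min, equilibrated 5 min at room temperature; fluorescence intensity read as percent signal reduction versus DMSO controls. Flagged as quencher at >20% signal reduction at 10 μM final compound.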

The nature of series [3]: Fluorescence quenching in HTS buffer assessed as fluorescence signal reduction at 10 uM after 10 mins. The class given is physicochemical.
The target of series [4] is Histone acetyltransferase GCN5 (Saccharomyces cerevisiae S288c, UniProt Q03330). Briefly: Inhibition of yeast histone acetyltransferase Gcn5-Ada2-Ada3 complex using tetramer and [3H]-acetyl-CoA assessed as acetate incorporation after 30 mins by liquid scintillation counting. To be noted: read-out: IC50.
Histone acetyltransferase GCN5, sequence (Q03330 whole entry): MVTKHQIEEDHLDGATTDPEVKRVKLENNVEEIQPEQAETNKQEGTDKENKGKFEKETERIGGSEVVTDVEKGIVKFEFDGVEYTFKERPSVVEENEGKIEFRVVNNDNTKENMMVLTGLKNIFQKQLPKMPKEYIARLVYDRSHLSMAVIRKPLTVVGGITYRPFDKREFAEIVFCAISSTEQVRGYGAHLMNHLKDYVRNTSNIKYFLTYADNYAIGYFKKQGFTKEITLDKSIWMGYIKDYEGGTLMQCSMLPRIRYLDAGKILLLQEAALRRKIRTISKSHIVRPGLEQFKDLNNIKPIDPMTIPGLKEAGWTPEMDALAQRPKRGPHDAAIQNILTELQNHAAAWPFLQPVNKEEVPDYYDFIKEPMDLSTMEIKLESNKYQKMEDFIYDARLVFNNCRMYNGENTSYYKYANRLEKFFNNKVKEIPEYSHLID
In series [5] the target is T2, Histone acetyltransferase RTT109 (Saccharomyces cerevisiae (strain ATCC 204508 / S288c) (Baker's yeast)) (UniProt Q07794).
T2 sequence (whole entry): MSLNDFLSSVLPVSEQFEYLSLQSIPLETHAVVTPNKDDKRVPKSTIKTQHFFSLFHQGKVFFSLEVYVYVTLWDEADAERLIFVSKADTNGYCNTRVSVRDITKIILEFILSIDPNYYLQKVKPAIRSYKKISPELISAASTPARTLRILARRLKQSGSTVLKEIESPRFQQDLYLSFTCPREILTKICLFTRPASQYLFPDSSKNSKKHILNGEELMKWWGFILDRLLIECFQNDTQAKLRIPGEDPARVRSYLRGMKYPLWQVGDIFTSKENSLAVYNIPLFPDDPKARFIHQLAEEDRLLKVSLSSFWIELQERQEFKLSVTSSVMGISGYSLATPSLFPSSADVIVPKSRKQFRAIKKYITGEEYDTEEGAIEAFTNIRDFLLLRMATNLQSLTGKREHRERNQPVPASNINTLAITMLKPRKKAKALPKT
Kind of series: Inhibition of Vps75-stimulated recombinant Saccharomyces cerevisiae histone acetyltransferase Rtt109 assessed as H3K27 acetylated product at […] after 45 mins by Slot bolt inhibiton assay.

For series [6], the target named is T2, Histone acetyltransferase RTT109 (Saccharomyces cerevisiae (strain ATCC 204508 / S288c) (Baker's yeast)). Kind of series: Inhibition of Vps75-stimulated recombinant Saccharomyces cerevisiae histone acetyltransferase Rtt109 using [3H]-acetyl-CoA assessed as acetate incorporation […] by liquid scintillation counting in presence of 1 mM DTT.
Series [7] has as its target T3, Histone acetyltransferase p300 (Homo sapiens, UniProt Q09472). Kind of series: Inhibition of recombinant histone acetyltransferase p300 (unknown origin) using dH3-H4 tetramer and [3H]-acetyl-CoA assessed as acetate incorporation after 5 mins by liquid scintillation counting in presence of 1 mM DTT.
The target of series [8] is T2, Histone acetyltransferase RTT109 (Saccharomyces cerevisiae (strain ATCC 204508 / S288c) (Baker's yeast)). Kind of series: Inhibition of Vps75-stimulated recombinant Saccharomyces cerevisiae histone acetyltransferase Rtt109 assessed as H3K56 acetylated product at […] after 45 mins by Slot bolt inhibiton assay.
The target in series [9] is T3, Histone acetyltransferase p300. Kind of series: Inhibition of recombinant histone acetyltransferase p300 (unknown origin) using dH3-H4 tetramer and [3H]-acetyl-CoA assessed as acetate incorporation […] by liquid scintillation counting. To be noted: read-out: IC50.
Series [10] addresses T4, Histone acetyltransferase RTT109 (Saccharomyces cerevisiae (strain ATCC 204508 / S288c) (Baker's yeast), UniProt Q07794).
T4 sequence (Q07794 whole entry): T2 sequence (whole entry)
Briefly: Inhibition of Vps75-stimulated recombinant Saccharomyces cerevisiae histone acetyltransferase Rtt109 using Asf1-dH3-H4 as substrate assessed as coenzyme A production after 45 mins by CPM based HTS assay. An outline of the steps:
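Recombinant Rtt109–Vps75 at 50 nM, with Asf1–dH3–H4 as substrate and acetyl-CoA as acetyl donor. Buffer contained freshly prepared 0.01% Triton X-100. The CoA product was detected by fluorescence of its CPM adduct. Plates had Z′ ≥0.5. IC50 came from a four-parameter variable-slope fit.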

The nature of series [11]: Fluorescence quenching in HTS buffer with 20 uM 7-diethylamino-3-(4'-maleimidyl-phenyl)-4-methylcoumarin assessed as fluorescence signal reduction at 10 uM after 10 mins. It counts as physicochemical.
The target in series [12] is Histone acetyltransferase GCN5 (Saccharomyces cerevisiae S288c) (UniProt Q03330). Kind of series: Inhibition of yeast histone acetyltransferase Gcn5-Ada2-Ada3 complex using tetramer and [3H]-acetyl-CoA assessed as acetate incorporation […] by liquid scintillation counting in presence of 1 mM DTT.
Histone acetyltransferase GCN5 (Saccharomyces cerevisiae S288c), sequence (Q03330 whole entry): as the sequence (Q03330 whole entry) above
Series [13] is described as follows: Chemical stability of the compound in HTS buffer assessed as GSH adduct formation by UPLC-MS analysis. It counts as physicochemical. An outline of the steps: (§2)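 Compound (typically 0.5 mM final) incubated in HTS buffer (pH 8.0) for 5, 15 or 30 min, then reduced glutathione added (2 equiv per 1 equiv compound); aliquots analysed by UPLC–MS (BEH C18 column, ELS and 254 nm traces) 5 min after GSH addition, and the same sample re-analysed 15 min later. HTS-like conditions but 5% DMSO, no detergent.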

Series [14] addresses T1, Lupus La protein (Homo sapiens). Briefly: Induction of thiol reactivity with La protein (unknown origin) using […] assessed as protein reactivity by ALARM NMR in presence of 20 mM DTT. An outline of the steps: as §1
Series [15] in a line: Fluorescence quenching in HTS buffer with […] CoA assessed as fluorescence signal reduction at 10 uM after 10 mins. It counts as physicochemical.
Series [16] has as its target T4, Histone acetyltransferase RTT109. Briefly: Inhibition of Vps75-stimulated recombinant Saccharomyces cerevisiae histone acetyltransferase Rtt109 using [3H]-acetyl-CoA assessed as acetate incorporation after 30 mins by liquid scintillation counting. To be noted: read-out: IC50.
Series [17] is described as follows: Chemical stability of the compound in HTS buffer assessed as GSH adduct formation measured as retention time after 15 mins by UPLC-MS analysis. To be noted: 0.25 h. The class given is physicochemical. Put shortly:
as §2

Series [18] can be described thus: Chemical stability of the compound in HTS buffer assessed as GSH adduct formation measured as retention time after 5 mins by UPLC-MS analysis. It counts as physicochemical. An outline of the steps: as §2

The source made the active and inactive calls. Unless noted, the rule behind the calls is not given here.

T3 sequence (Q09472 whole entry): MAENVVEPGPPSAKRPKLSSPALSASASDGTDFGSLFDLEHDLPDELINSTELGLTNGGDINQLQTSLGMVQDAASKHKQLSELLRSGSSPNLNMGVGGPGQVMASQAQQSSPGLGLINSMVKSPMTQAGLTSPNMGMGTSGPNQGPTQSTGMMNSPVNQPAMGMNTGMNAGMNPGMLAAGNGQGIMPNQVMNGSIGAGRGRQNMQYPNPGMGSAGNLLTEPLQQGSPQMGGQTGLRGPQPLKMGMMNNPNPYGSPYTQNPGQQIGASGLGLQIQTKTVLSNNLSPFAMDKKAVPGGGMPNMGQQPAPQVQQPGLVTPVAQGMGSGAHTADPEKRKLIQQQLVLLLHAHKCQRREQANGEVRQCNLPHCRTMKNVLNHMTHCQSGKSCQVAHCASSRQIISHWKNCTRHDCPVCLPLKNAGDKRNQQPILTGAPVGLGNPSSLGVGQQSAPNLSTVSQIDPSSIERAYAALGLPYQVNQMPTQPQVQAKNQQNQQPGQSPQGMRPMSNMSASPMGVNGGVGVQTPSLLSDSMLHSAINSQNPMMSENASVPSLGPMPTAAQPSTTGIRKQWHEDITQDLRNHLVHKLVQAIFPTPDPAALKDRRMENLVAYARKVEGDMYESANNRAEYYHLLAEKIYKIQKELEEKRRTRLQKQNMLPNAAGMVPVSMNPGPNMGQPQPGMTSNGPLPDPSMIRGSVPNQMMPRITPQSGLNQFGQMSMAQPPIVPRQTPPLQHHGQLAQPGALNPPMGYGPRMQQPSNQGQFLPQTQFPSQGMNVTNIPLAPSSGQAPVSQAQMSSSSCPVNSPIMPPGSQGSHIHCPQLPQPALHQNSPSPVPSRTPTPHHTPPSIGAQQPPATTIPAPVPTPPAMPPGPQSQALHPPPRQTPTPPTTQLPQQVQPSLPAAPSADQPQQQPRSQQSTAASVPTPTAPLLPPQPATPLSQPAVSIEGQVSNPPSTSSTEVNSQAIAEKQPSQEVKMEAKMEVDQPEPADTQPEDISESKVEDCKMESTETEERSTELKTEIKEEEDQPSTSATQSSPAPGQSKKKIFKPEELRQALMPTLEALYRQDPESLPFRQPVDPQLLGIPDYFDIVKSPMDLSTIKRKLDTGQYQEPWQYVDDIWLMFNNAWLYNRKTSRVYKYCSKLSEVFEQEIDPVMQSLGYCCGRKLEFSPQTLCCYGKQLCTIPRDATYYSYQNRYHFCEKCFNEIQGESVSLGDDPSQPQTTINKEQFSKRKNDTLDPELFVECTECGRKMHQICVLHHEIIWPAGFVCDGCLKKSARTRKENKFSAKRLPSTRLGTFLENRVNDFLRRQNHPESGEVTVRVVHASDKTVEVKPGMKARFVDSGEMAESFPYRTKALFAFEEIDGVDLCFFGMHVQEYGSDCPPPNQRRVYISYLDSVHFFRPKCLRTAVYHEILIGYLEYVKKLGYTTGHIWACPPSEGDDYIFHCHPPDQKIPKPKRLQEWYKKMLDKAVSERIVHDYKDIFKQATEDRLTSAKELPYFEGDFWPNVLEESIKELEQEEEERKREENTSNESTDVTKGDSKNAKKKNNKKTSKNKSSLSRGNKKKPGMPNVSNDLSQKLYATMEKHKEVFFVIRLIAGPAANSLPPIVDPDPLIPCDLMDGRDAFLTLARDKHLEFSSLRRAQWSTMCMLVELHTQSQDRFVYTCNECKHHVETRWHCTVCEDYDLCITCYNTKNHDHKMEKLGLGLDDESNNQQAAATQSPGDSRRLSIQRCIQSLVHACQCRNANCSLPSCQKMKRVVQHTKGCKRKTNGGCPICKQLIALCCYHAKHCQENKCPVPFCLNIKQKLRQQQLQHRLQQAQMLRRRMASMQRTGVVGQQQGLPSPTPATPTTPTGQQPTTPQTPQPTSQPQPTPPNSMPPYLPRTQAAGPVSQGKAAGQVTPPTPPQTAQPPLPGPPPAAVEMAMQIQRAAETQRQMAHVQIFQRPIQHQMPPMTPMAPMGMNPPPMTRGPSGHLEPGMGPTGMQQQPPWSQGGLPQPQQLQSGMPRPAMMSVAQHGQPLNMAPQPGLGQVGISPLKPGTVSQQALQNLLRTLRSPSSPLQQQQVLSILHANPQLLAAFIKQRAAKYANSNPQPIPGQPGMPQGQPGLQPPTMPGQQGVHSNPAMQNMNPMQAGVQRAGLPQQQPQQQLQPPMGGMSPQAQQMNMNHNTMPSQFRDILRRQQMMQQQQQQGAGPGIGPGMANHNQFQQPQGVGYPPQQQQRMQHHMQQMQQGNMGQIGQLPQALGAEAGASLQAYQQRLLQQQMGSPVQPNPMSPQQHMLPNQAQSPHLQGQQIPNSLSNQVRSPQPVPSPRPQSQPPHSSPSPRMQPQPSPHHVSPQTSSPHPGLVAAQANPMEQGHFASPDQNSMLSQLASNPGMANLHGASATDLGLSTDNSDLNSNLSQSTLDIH

For the molecule `O=C1CC(Sc2nnc(-c3ccccc3O)o2)C(=O)N1c1ccc(Br)cc1` (centres undefined), the outcome in series [1], in series [5], in [6], in series [7], in [8] and in [12] was Active. Moreover, the Activity result in series [2], in series [3], in [11] and in [15] was “Not Active” in each case. The IC50 turned out to be 27 µM in series [4], 3.7 µM in [9], 15 µM in [10] (read-out: IC50) and 3.9 µM in series [16]. For the same molecule, the Stability entry in series [13] is recorded as “Unstable”. In addition, in series [14], the result was inactive.
In the case of `O=S(=O)(Nc1cc(Sc2nc[nH]n2)c(O)c2ccccc12)c1ccc2ccccc2c1`, the Activity entry in series [2], in series [3], in [11] and in series [15] was “Not Active” throughout. Further, the figures for the Retention_time in series [17] and in [18] were 3.28 min and 3.69 min, respectively. The IC50 in series [4] was 2.5 µM; in [9], 0.51 µM.
`CNc1nc(-c2ccccc2)[n+](-c2ccccc2)s1.[Cl-]`: the result in series [1], in series [5], in [6], in series [7], in series [8] and in [12] was Active. For the same molecule, the Activity result in [2], in series [3], in series [11] and in [15] was “Not Active” each time. Besides, the values for the IC50 in [4] and in [9] were 7.5 µM and 1.9 µM, respectively. Also, the Stability entry in series [13] was “Unstable”. Also, the result in series [14] was inactive.
Take `O=S(=O)(Nc1cc(Sc2ncn[nH]2)c(O)c2ccccc12)c1ccc2ccccc2c1`: the outcome in series [1], in series [5], in [6], in series [7], in series [8] and in series [12] was Active. Further, in series [14], the result was inactive.
Consider `O=C(O)c1ccc(-n2nnnc2SC2=CS(=O)(=O)c3ccccc32)cc1`, for which the outcome in series [1], in series [5], in [6], in series [7], in series [8] and in series [12] was Active. The Activity result in series [2], in series [3], in series [11] and in series [15] was “Not Active” each time. Moreover, the IC50 in series [4] turned out to be 11 µM; in series [9] it was 7.5 µM; in series [10] (read-out: IC50), 8.8 µM; in [16], 15 µM. Besides, in [13], the Stability result is on record as “Unstable”. The outcome in [14] was inactive.
Regarding `O=C(O)CSc1cc(NS(=O)(=O)c2ccc(C(=O)O)cc2)c2ccccc2c1O`, the Activity result is “Not Active” in series [2], “Not Active” in series [3], “Active” in series [11] and “Not Active” in [15]. For the same molecule, the figures for the Retention_time in [17] and in series [18] were 3.28 min and 3.27 min, respectively. The IC50 is 1.3 µM in series [4], 0.66 µM in series [9], “Not Active” in [10] and 0.15 µM in series [16]. The result in [7] and in series [12] was Active.
Regarding `O=S(=O)(Nc1cc(Cl)c(O)c2ccccc12)c1ccc(Br)cc1`, the Activity entry in series [2], in series [3], in series [11] and in series [15] was “Not Active” each time. The Retention_time is recorded as 3.28 min in series [17] and 3.65 min in series [18]. In addition, the IC50 in [4] came to 1.2 µM; in series [9], 1.8 µM; in series [10] (read-out: IC50), 2.5 µM; in series [16] it was 1.6 µM. The outcome in series [5], in series [6], in series [7], in series [8] and in [12] was Active.
Consider `O=C(O)CCSc1cc(NS(=O)(=O)c2ccc(Br)cc2)c2ccccc2c1O`, for which the outcome in [1], in [7] and in series [12] was Active. For the same molecule, the Activity result in series [2] is recorded as “Not Active”; in [3], “Not Active”; in [11], “Active”; in series [15], “Not Active”. Further, the Retention_time in series [17] is given as 3.28 min; in series [18] it was 3.67 min. Also, the IC50 in series [4] was 0.65 µM; in series [9], 1 µM; in [10] it was “Not Active”; in series [16], 0.52 µM. Besides, in [14], the result was inactive.
With `O=S(=O)(Nc1cc(Sc2nnnn2-c2ccccc2)c(O)c2ccccc12)c1ccccc1`, the Activity result in series [2], in series [3], in [11] and in series [15] was “Not Active” each time. Besides, the Retention_time is 3.28 min in [17] and 3.4 min in series [18]. The outcome in series [5], in [6], in [7], in series [8] and in [12] was Active. Further, the IC50 in series [9] was determined as 3.1 µM.
